Assay results from article PMC9071996 (RSC Advances, 2019).

Legend:
Assay type in all cases: cell-based
A549 cells = assay: MTS cytotoxicity assay, A549; details: Homo sapiens, A549, 72 h, read-out: IC50 (μM) A549
Method in brief: (§1)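 MTS viability assay in A549, MDA-MB-231 and RPMI-8226 human cancer cells. All compounds were first screened at 10 and 50 μM. Compounds that crossed a set viability threshold in this screen went on to IC50 determination.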

GES-1 cells = assay: MTS cytotoxicity assay, normal GES-1 cells; details: Homo sapiens, GES1, 72 h, read-out: IC50 (μM) GES-1
RPMI-8226 cells = assay: MTS cytotoxicity assay, RPMI-8226; details: Homo sapiens, RPMI-8226, 72 h, read-out: IC50 (μM) RPMI-8226
Method in brief: as §1

MDA-MB-231 cells = assay: MTS cytotoxicity assay, MDA-MB-231; details: Homo sapiens, MDA-MB-231, 72 h, read-out: IC50 (μM) MBA-MD-231
Method in brief: as §1

SMILES | IC50 (A549 cells) | IC50 (GES-1 cells) | IC50 (RPMI-8226 cells) | IC50 (MDA-MB-231 cells)
CC12CCC(c3c(-c4ccc([N+](=O)[O-])cc4)nc(N)nc31)C2(C)C (stereo not drawn) [Compound 3w, 8,9,9-Trimethyl-4-(4-nitrophenyl)-5,6,7,8-tetrahydro-5,8-methanoquinazolin-2-amine] | 10.84 ± 0.09 µM | > 50 µM | 9.58 ± 0.11 µM | 6.21 ± 0.14 µM
COc1ccc(-c2nc(N)nc3c2C2CCC3(C)C2(C)C)cc1 (stereo not drawn) [Compound 3o, 4-(4-Methoxyphenyl)-8,9,9-trimethyl-5,6,7,8-tetrahydro-5,8-methanoquinazolin-2-amine] | > 50 µM | > 50 µM | > 50 µM | > 50 µM
Cc1cccc(-c2nc(N)nc3c2C2CCC3(C)C2(C)C)c1 (stereo not drawn) [Compound 3k, 8,9,9-Trimethyl-4-(m-tolyl)-5,6,7,8-tetrahydro-5,8-methanoquinazolin-2-amine] | 18 ± 0.18 µM | > 50 µM | > 50 µM | 20 ± 0.09 µM
CC12CCC(c3c(-c4cccc(Br)c4)nc(N)nc31)C2(C)C (stereo not drawn) [Compound 3h, 4-(3-Bromophenyl)-8,9,9-trimethyl-5,6,7,8-tetrahydro-5,8-methanoquinazolin-2-amine] | > 50 µM | > 50 µM | > 50 µM | > 50 µM
CC12CCC(c3c(-c4ccccc4)nc(N)nc31)C2(C)C (stereo not drawn) [Compound 3x, 8,9,9-Trimethyl-4-phenyl-5,6,7,8-tetrahydro-5,8-methanoquinazolin-2-amine] | > 50 µM | > 50 µM | > 50 µM | 29.88 ± 0.16 µM
Cc1ccccc1-c1nc(N)nc2c1C1CCC2(C)C1(C)C (stereo not drawn) [Compound 3j, 8,9,9-Trimethyl-4-(o-tolyl)-5,6,7,8-tetrahydro-5,8-methanoquinazolin-2-amine] | 22.54 ± 0.15 µM | > 50 µM | > 50 µM | 26.2 ± 0.4 µM
COc1cc([C@@H]2c3cc4c(cc3[C@@H](O[C@@H]3O[C@@H]5CO[C@@H](C)O[C@H]5[C@H](O)[C@H]3O)[C@H]3COC(=O)[C@H]23)OCO4)cc(OC)c1O [Etoposide, reference compound] | 10.9 ± 0.79 µM | 8.89 ± 0.7 µM | 1.92 ± 0.17 µM | 3.97 ± 0.45 µM
CC12CCC(c3c(-c4ccncc4)nc(N)nc31)C2(C)C (stereo not drawn) [Compound 3u, 8,9,9-Trimethyl-4-(pyridin-4-yl)-5,6,7,8-tetrahydro-5,8-methanoquinazolin-2-amine] | > 50 µM | > 50 µM | > 50 µM | > 50 µM
CC12CCC(c3c(-c4ccccc4F)nc(N)nc31)C2(C)C (stereo not drawn) [Compound 3a, 4-(2-Fluorophenyl)-8,9,9-trimethyl-5,6,7,8-tetrahydro-5,8-methanoquinazolin-2-amine] | > 50 µM | > 50 µM | > 50 µM | 32.85 ± 0.31 µM
CC12CCC(c3c(-c4cccc(O)c4)nc(N)nc31)C2(C)C (stereo not drawn) [Compound 3q, 3-(2-Amino-8,9,9-trimethyl-5,6,7,8-tetrahydro-5,8-methanoquinazolin-4-yl)phenol] | > 50 µM | > 50 µM | > 50 µM | > 50 µM
CC12CCC(c3c(-c4ccccn4)nc(N)nc31)C2(C)C (stereo not drawn) [Compound 3s, 8,9,9-Trimethyl-4-(pyridin-2-yl)-5,6,7,8-tetrahydro-5,8-methanoquinazolin-2-amine] | > 50 µM | > 50 µM | > 50 µM | > 50 µM
CC12CCC(c3c(-c4cccc(F)c4)nc(N)nc31)C2(C)C (stereo not drawn) [Compound 3b, 4-(3-Fluorophenyl)-8,9,9-trimethyl-5,6,7,8-tetrahydro-5,8-methanoquinazolin-2-amine] | 24.35 ± 0.01 µM | > 50 µM | > 50 µM | 28.56 ± 0.26 µM
CC12CCC(c3c(-c4ccccc4Br)nc(N)nc31)C2(C)C (stereo not drawn) [Compound 3g, 4-(2-Bromophenyl)-8,9,9-trimethyl-5,6,7,8-tetrahydro-5,8-methanoquinazolin-2-amine] | 23.32 ± 0.03 µM | > 50 µM | > 50 µM | 18.3 ± 0.26 µM
CC12CCC(c3c(-c4ccc(O)cc4)nc(N)nc31)C2(C)C (stereo not drawn) [Compound 3r, 4-(2-Amino-8,9,9-trimethyl-5,6,7,8-tetrahydro-5,8-methanoquinazolin-4-yl)phenol] | > 50 µM | > 50 µM | > 50 µM | > 50 µM
CC12CCC(c3c(-c4ccccc4O)nc(N)nc31)C2(C)C (stereo not drawn) [Compound 3p, 2-(2-Amino-8,9,9-trimethyl-5,6,7,8-tetrahydro-5,8-methanoquinazolin-4-yl)phenol] | 14 ± 0.16 µM | > 50 µM | > 50 µM | 16.3 ± 0.26 µM
CC12CCC(c3c(-c4cccnc4)nc(N)nc31)C2(C)C (stereo not drawn) [Compound 3t, 8,9,9-Trimethyl-4-(pyridin-3-yl)-5,6,7,8-tetrahydro-5,8-methanoquinazolin-2-amine] | > 50 µM | > 50 µM | > 50 µM | > 50 µM
Cc1ccc(-c2nc(N)nc3c2C2CCC3(C)C2(C)C)cc1 (stereo not drawn) [Compound 3l, 8,9,9-Trimethyl-4-(p-tolyl)-5,6,7,8-tetrahydro-5,8-methanoquinazolin-2-amine] | 15.32 ± 0.09 µM | > 50 µM | 13.86 ± 0.09 µM | 15.68 ± 0.14 µM
COc1cccc(-c2nc(N)nc3c2C2CCC3(C)C2(C)C)c1 (stereo not drawn) [Compound 3n, 4-(3-Methoxyphenyl)-8,9,9-trimethyl-5,6,7,8-tetrahydro-5,8-methanoquinazolin-2-amine] | > 50 µM | > 50 µM | > 50 µM | > 50 µM
CC12CCC(c3c(-c4ccc(Br)cc4)nc(N)nc31)C2(C)C (stereo not drawn) [Compound 3i, 4-(4-Bromophenyl)-8,9,9-trimethyl-5,6,7,8-tetrahydro-5,8-methanoquinazolin-2-amine] | 16.45 ± 0.04 µM | > 50 µM | 18.94 ± 0.08 µM | 8.66 ± 0.17 µM
CN(C)c1ccc(-c2nc(N)nc3c2C2CCC3(C)C2(C)C)cc1 (stereo not drawn) [Compound 3v, 4-(4-(Dimethylamino)phenyl)-8,9,9-trimethyl-5,6,7,8-tetrahydro-5,8-methanoquinazolin-2-amine] | > 50 µM | > 50 µM | > 50 µM | > 50 µM
CC12CCC(c3c(-c4cccc(Cl)c4)nc(N)nc31)C2(C)C (stereo not drawn) [Compound 3e, 4-(3-Chlorophenyl)-8,9,9-trimethyl-5,6,7,8-tetrahydro-5,8-methanoquinazolin-2-amine] | 10.63 ± 0.09 µM | > 50 µM | 10.4 ± 0.35 µM | 23.3 ± 0.44 µM
CC12CCC(c3c(-c4ccc(F)cc4)nc(N)nc31)C2(C)C (stereo not drawn) [Compound 3c, 4-(4-Fluorophenyl)-8,9,9-trimethyl-5,6,7,8-tetrahydro-5,8-methanoquinazolin-2-amine] | 12.63 ± 0.02 µM | > 50 µM | 9.3 ± 0.34 µM | 12.59 ± 0.04 µM
COc1ccccc1-c1nc(N)nc2c1C1CCC2(C)C1(C)C (stereo not drawn) [Compound 3m, 4-(2-Methoxyphenyl)-8,9,9-trimethyl-5,6,7,8-tetrahydro-5,8-methanoquinazolin-2-amine] | > 50 µM | > 50 µM | > 50 µM | > 50 µM
CC12CCC(c3c(-c4ccccc4Cl)nc(N)nc31)C2(C)C (stereo not drawn) [Compound 3d, 4-(2-Chlorophenyl)-8,9,9-trimethyl-5,6,7,8-tetrahydro-5,8-methanoquinazolin-2-amine] | 16.9 ± 0.5 µM | > 50 µM | 11.4 ± 0.18 µM | 25.5 ± 0.39 µM
